Assay results: ChEMBL document CHEMBL2375314, “Mitochondrial-targeted protective properties of isolated diterpenoids from sideritis spp. in response to the deleterious changes induced by H2O2” (J Nat Prod, 2013)
Active and inactive are the calls of the source. The rule behind the calls is not given here.

Legend:
[1] = Neurotoxicity in human U373MG cells assessed as caspase-3 activation at 5 to 10 uM after 24 hrs by fluorometric analysis in presence of Ac-DEVD-AMC; assay type: toxicity, cell-based; details: u-373mg atcc
Procedure, shortened: (§1)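 Cells held 24 h with 5 or 10 μM, H2O2 then applied for 30 min in challenge arms (0.1 mM PC12, 1 mM U373-MG). Total cell extract (20 μg) incubated with Ac-DEVD-AMC (20 μM) for 1 h at 37 °C. Released AMC read at ex 360/em 460 nm. Expressed as % of control; mean ± SD, n = 9.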

PC-12 [2] = assay: Neurotoxicity in rat PC12 cells assessed as change in mitochondrial calcium level at 5 uM after 24 hrs by Rhod-2 staining-based fluorocytometric analysis (reference value: 1 +/- 0.02 nM); assay type: toxicity, cell-based; details: pc-12, 24 h
Procedure, shortened: (§2)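 24 h exposure at 5 or 10 μM, optionally followed by 30 min H2O2 (0.1 mM PC12, 1 mM U373-MG). Cells loaded with Rhod-2/AM in Krebs normal-calcium medium for 40 min at 37 °C in the dark, then 30 min for ester hydrolysis. Fluorescence at ex 552/em 581 nm for 4 min, then 15 min after A23187 (5 μM). Ratio of post-ionophore maximum to basal, relative to control; mean ± SD, n = 9.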

PC-12 [3] = assay: Neuroprotective activity in rat PC12 cells assessed as decrease in H2O2-induced cytosolic calcium level at 5 uM incubated for 24 hrs prior to H2O2 challenge measured after 30 mins by indo-1/AM staining-based fluorocytometric analysis (reference value: 395.9 +/- 15.9 nM); assay type: functional
U373 MG [4] = assay: Neuroprotective activity in human U373MG cells assessed as reduction of H2O2-induced mitochondrial calcium level at 5 uM incubated for 24 hrs prior to H2O2 challenge measured after 30 mins by Rhod-2 staining-based fluorocytometric analysis (reference value: 1.5 +/- 0.02 nM); assay type: functional, U-373MG ATCC; procedure, shortened: as §2
[5] = Neurotoxicity in human U373MG cells assessed as effect on cellular ATP level at 5 to 10 uM after 24 hrs by HPLC analysis; assay type: toxicity, cell-based; details: u-373mg atcc
Procedure, shortened: (§3)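 After 24 h at 5 or 10 μM, with or without H2O2 for 30 min (0.1 mM PC12; 1 mM U373-MG), cells extracted in 0.6 M HClO4/25 mM EDTA and neutralized with KOH/Tris. Reversed-phase C18 HPLC, isocratic 100 mM KH2PO4 (pH 6.5)/1% methanol at 1 mL/min, UV at 254 nm. Quantified against an ATP standard curve (0.25–5 μM), normalized to protein, as % of control; mean ± SD, n = 9.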

[6] = Neurotoxicity in human U373MG cells assessed as change in mitochondrial membrane potential at 5 to 10 uM after 24 hrs by TMRM staining-based fluorocytometric analysis relative to control; assay type: toxicity, cell-based; details: u-373mg atcc
Procedure, shortened: (§4)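 Cells given 5 or 10 μM for 24 h, then H2O2 for 30 min (0.1 mM PC12, 1 mM U373-MG) where challenged. Loaded in Krebs medium with 150 nM TMRM; fluorescence at ex 549/em 573 nm read for 45 min at 37 °C. FCCP (6 μM) plus oligomycin (0.25 μg/mL) then added for maximal depolarization and read 15 min. Value from maximal minus basal fluorescence, as % of control; mean ± SD, n = 9.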

PC-12 [7] = assay: Neuroprotective activity in rat PC12 cells assessed as reduction of H2O2-induced mitochondrial calcium level at 10 uM incubated for 24 hrs prior to H2O2 challenge measured after 30 mins by Rhod-2 staining-based fluorocytometric analysis (reference value: 1.7 +/- 0.01 nM); assay type: functional; procedure, shortened: as §2
PC-12 [8] = assay: Neurotoxicity in rat PC12 cells assessed as change in mitochondrial calcium level at 10 uM after 24 hrs by Rhod-2 staining-based fluorocytometric analysis (reference value: 1 +/- 0.02 nM); assay type: toxicity, cell-based; details: pc-12, 24 h; procedure, shortened: as §2
[9] = Neurotoxicity in human U373MG cells assessed as change in mitochondrial calcium level at 10 uM after 24 hrs by Rhod-2 staining-based fluorocytometric analysis (reference value: 1 +/- 0.03 nM); assay type: toxicity, cell-based; details: u-373mg atcc; procedure, shortened: as §2
[10] = Neurotoxicity in human U373MG cells assessed as change in mitochondrial calcium level at 5 uM after 24 hrs by Rhod-2 staining-based fluorocytometric analysis (reference value: 1 +/- 0.03 nM); assay type: toxicity, cell-based; details: u-373mg atcc; procedure, shortened: as §2
PC-12 [11] = assay: Neurotoxicity in rat PC12 cells assessed as caspase-3 activation at 5 to 10 uM after 24 hrs by fluorometric analysis in presence of Ac-DEVD-AMC; assay type: toxicity, cell-based; details: pc-12, 24 h; procedure, shortened: as §1
PC-12 [12] = assay: Neuroprotective activity in rat PC12 cells assessed as inhibition of H2O2-induced caspase-3 activity at 5 to 10 uM incubated for 24 hrs prior to H2O2 challenge measured after 30 mins by fluorometric analysis in presence of Ac-DEVD-AMC; assay type: functional, cell-based; procedure, shortened: as §1
PC-12 [13] = assay: Neuroprotective activity in rat PC12 cells assessed as decrease in H2O2-induced cytosolic calcium level at 10 uM incubated for 24 hrs prior to H2O2 challenge measured after 30 mins by indo-1/AM staining-based fluorocytometric analysis (reference value: 395.9 +/- 15.9 nM); assay type: functional
U373 MG [14] = assay: Neuroprotective activity in human U373MG cells assessed as decrease in H2O2-induced cytosolic calcium level at 10 uM incubated for 24 hrs prior to H2O2 challenge measured after 30 mins by indo-1/AM staining-based fluorocytometric analysis (reference value: 482.7 +/- 14.5 nM); assay type: functional, U-373MG ATCC
PC-12 [15] = assay: Neuroprotective activity in rat PC12 cells assessed as protection against H2O2-induced reduction in mitochondrial membrane potential at 5 to 10 uM incubated for 24 hrs prior to H2O2 challenge measured after 30 mins by TMRM staining-based fluorocytometric analysis relative to control; assay type: functional, cell-based; procedure, shortened: as §4
U373 MG [16] = assay: Neuroprotective activity in human U373MG cells assessed as decrease in H2O2-induced cytosolic calcium level at 5 uM incubated for 24 hrs prior to H2O2 challenge measured after 30 mins by indo-1/AM staining-based fluorocytometric analysis (reference value: 482.7 +/- 14.5 nM); assay type: functional, U-373MG ATCC
U373 MG [17] = assay: Neuroprotective activity in human U373MG cells assessed as protection against H2O2-induced reduction in cellular ATP level at 5 to 10 uM incubated for 24 hrs prior to H2O2 challenge measured after 30 mins by HPLC analysis; assay type: functional, cell-based; details: U-373MG ATCC; procedure, shortened: as §3
[18] = Neurotoxicity in human U373MG cells assessed as change in cytosolic calcium level at 10 uM after 24 hrs by indo-1/AM staining-based fluorocytometric analysis (reference value: 91.1 +/- 12.5 nM); assay type: toxicity, cell-based; details: u-373mg atcc
PC-12 [19] = assay: Neurotoxicity in rat PC12 cells assessed as change in mitochondrial membrane potential at 5 to 10 uM after 24 hrs by TMRM staining-based fluorocytometric analysis relative to control; assay type: toxicity, cell-based; details: pc-12, 24 h; procedure, shortened: as §4
U373 MG [20] = assay: Neuroprotective activity in human U373MG cells assessed as inhibition of H2O2-induced caspase-3 activity at 5 to 10 uM incubated for 24 hrs prior to H2O2 challenge measured after 30 mins by fluorometric analysis in presence of Ac-DEVD-AMC; assay type: functional, cell-based; details: U-373MG ATCC; procedure, shortened: as §1
[21] = Neurotoxicity in human U373MG cells assessed as change in cytosolic calcium level at 5 uM after 24 hrs by indo-1/AM staining-based fluorocytometric analysis (reference value: 91.1 +/- 12.5 nM); assay type: toxicity, cell-based; details: u-373mg atcc
U373 MG [22] = assay: Neuroprotective activity in human U373MG cells assessed as protection against H2O2-induced reduction in mitochondrial membrane potential at 5 to 10 uM incubated for 24 hrs prior to H2O2 challenge measured after 30 mins by TMRM staining-based fluorocytometric analysis relative to control; assay type: functional, cell-based; details: U-373MG ATCC; procedure, shortened: as §4
PC-12 [23] = assay: Neuroprotective activity in rat PC12 cells assessed as protection against H2O2-induced reduction in cellular ATP level at 5 to 10 uM incubated for 24 hrs prior to H2O2 challenge measured after 30 mins by HPLC analysis; assay type: functional, cell-based; procedure, shortened: as §3
PC-12 [24] = assay: Neuroprotective activity in rat PC12 cells assessed as reduction of H2O2-induced mitochondrial calcium level at 5 uM incubated for 24 hrs prior to H2O2 challenge measured after 30 mins by Rhod-2 staining-based fluorocytometric analysis (reference value: 1.7 +/- 0.01 nM); assay type: functional; procedure, shortened: as §2
PC-12 [25] = assay: Neurotoxicity in rat PC12 cells assessed as effect on cellular ATP level at 5 to 10 uM after 24 hrs by HPLC analysis; assay type: toxicity, cell-based; details: pc-12, 24 h; procedure, shortened: as §3
PC-12 [26] = assay: Neurotoxicity in rat PC12 cells assessed as change in cytosolic calcium level at 10 uM after 24 hrs by indo-1/AM staining-based fluorocytometric analysis (reference value: 51.3 +/- 11.3 nM); assay type: toxicity, cell-based; details: pc-12, 24 h
PC-12 [27] = assay: Neurotoxicity in rat PC12 cells assessed as change in cytosolic calcium level at 5 uM after 24 hrs by indo-1/AM staining-based fluorocytometric analysis (reference value: 51.3 +/- 11.3 nM); assay type: toxicity, cell-based; details: pc-12, 24 h
U373 MG [28] = assay: Neuroprotective activity in human U373MG cells assessed as reduction of H2O2-induced mitochondrial calcium level at 10 uM incubated for 24 hrs prior to H2O2 challenge measured after 30 mins by Rhod-2 staining-based fluorocytometric analysis (reference value: 1.5 +/- 0.02 nM); assay type: functional, U-373MG ATCC; procedure, shortened: as §2

Row | SMILES | Activity [1] | Activity (PC-12 [2]) [nM] | Activity (PC-12 [3]) [nM] | Activity (U373 MG [4]) [nM] | Activity [5] | Activity [6] | Activity (PC-12 [7]) [nM] | Activity (PC-12 [8]) [nM] | Activity [9] [nM] | Activity [10] [nM] | Activity (PC-12 [11]) | Activity (PC-12 [12]) | Activity (PC-12 [13]) [nM] | Activity (U373 MG [14]) [nM] | Activity (PC-12 [15]) | Activity (U373 MG [16]) [nM] | Activity [18] [nM] | Activity (PC-12 [19]) | Activity [21] [nM] | Activity (PC-12 [23]) | other results
1 | C=CC(=C)CC[C@H]1[C@]2(C)CCC[C@](C)(CO)[C@H]2[C@H](O)C[C@]1(C)O [ANDALUSOL] | Non-toxic | 1.05 | 185.8 | 1.15 | Non-toxic | Non-toxic | 1.2 | 1.09 | 0.99 | 0.97 | Non-toxic | Active | 174.8 | 166.2 | Active | 189.6 | 98 | Non-toxic | 92.2 | Active | Activity (U373 MG [17]): Active; Activity (U373 MG [20]): Active; Activity (U373 MG [22]): Active; Activity (PC-12 [24]): 1.3 nM; Activity (PC-12 [25]): Non-toxic; Activity (PC-12 [26]): 56.8 nM; Activity (PC-12 [27]): 56.5 nM; Activity (U373 MG [28]): 1.09 nM
2 | CC1(C)CCC[C@]2(C)[C@@H]1C[C@H](O)[C@@]13C=C[C@@](CO)(C1)[C@H](O)C[C@@H]23 [CONCHITRIOL] | Non-toxic | 1.08 | 188.8 | 1.48 | Non-toxic | Non-toxic | 1.3 | 1.05 | 0.97 | 0.99 | Non-toxic | Active | 192.6 | 430.9 | Active | 479.6 | 98 | Non-toxic | 93.2 | Active | Activity (PC-12 [24]): 1.4 nM; Activity (PC-12 [25]): Non-toxic; Activity (PC-12 [26]): 60.6 nM; Activity (PC-12 [27]): 53.5 nM; Activity (U373 MG [28]): 1.45 nM
3 | CC1(C)CCC[C@H]2C1=CC[C@H]1C[C@@](C)([C@@H](O)CO)C[C@@H](O)[C@@]12C [LAGASCATRIOL] | Non-toxic | 0.9 | 202.5 | 1.22 | Non-toxic | Non-toxic | 1.5 | 0.98 | 1.05 | 1.02 | Non-toxic | Active | 187.7 | 208.5 | Active | 222.5 | 98.1 | Non-toxic | 102.1 | Active | Activity (U373 MG [17]): Active; Activity (U373 MG [20]): Active; Activity (U373 MG [22]): Active; Activity (PC-12 [24]): 1.4 nM; Activity (PC-12 [25]): Non-toxic; Activity (PC-12 [26]): 51.4 nM; Activity (PC-12 [27]): 63.5 nM; Activity (U373 MG [28]): 1.17 nM
